Each structure is given as a SMILES string. Activity calls are given as the source filed them.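 How the source made its calls, unless noted: active means viability at or under a set limit in both replicates, limit being median viability minus 3 SD (cut at about 48% in these data, passing the limit was not always enough); inconclusive means at or under the limit in just one replicate; inactive means at or above the limit in both replicates.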

Usually viability stands for a read-out of living cells in per cent, often relative to untreated cells. The inhibition is the relative decrease from the control value, in per cent.

Experiment [1] can be described thus: reducers of endogenous Her2 protein level, primary screen, SKBR3 breast tumor cells, AlphaScreen, ATP viability (AID 461;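 active means Her2 level under about 52% in both replicate screens, with viability over 70% of control, limit read from the data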;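 on Her2 level: lower value means less Her2 protein in the cells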;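 on viability: percent of carrier control wells set as 100% viability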). The note with it: 18-24 h, measured here: SKBR3 viability, ATP luminescence, at 10 µM.
Experiment [2] concerns the target Receptor tyrosine-protein kinase erbB-2 (Homo sapiens) (UniProt P04626). The experiment is described as above. The note with it: 18-24 h, at 10 µM, stronger effect = lower value.
Experiment [3] is described as follows: SK-BR-3 cell growth inhibitors, pilot screen, 24 h, human (AID 572;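 active means viability at or below 10% of carrier control in both of two separate runs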;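 further: compound exposure lasted between 18 and 24 h rather than exactly 24 h; 100% = carrier-treated control wells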). The note with it: SK-BR-3 viability, CellTiter-Glo luminescence, at 10 µM, stronger effect = lower value.
A short description of experiment [4]: HUVEC growth inhibition – cell-based, human, primary screen (AID 575;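 active means viability at or below 30% in both replicate assays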;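 further: 100% = median of untreated cell wells with 0.1% DMSO on each plate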). The note with it: HUVEC proliferation, CellTiter-Glo luminescence, 72 h; at 10 µM; stronger effect = lower value. The method, boiled down: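 System – primary HUVEC, no more than 12 passages · Medium – Low-serum (2% FBS) EBM, supplemented · Times – 72 h exposure, 37 °C, 5% CO2, 30 min RT equilibration · Measured by – luminescent ATP assay · Read-out – % viability relative to median vehicle-well signal on each plate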
For orientation: Cellular ATP, detected with luciferase, serves as a proxy for viable cell number.

The nature of experiment [5]: growth inhibitors of H69AR lung tumor, primary screen, human, duplicate replicates (AID 580).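 Further: 100% = mean luminescence of untreated wells and 0% = no signal.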 The note with it: H69AR lung tumor cells viability, ATP luminescence, 72 h; at 10 µM; stronger effect = lower value.
Experiment [6] is described as follows: reversal of MRP1-mediated doxorubicin resistance, pilot screen, H69AR cells, doxorubicin co-treatment (AID 601;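 active means viability loss from added drug above about 55%, and viability with drug at most 40%, in both replicates, limit read from the data, passing the limit was not always enough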). The note with it: CellTiter-Glo, 72 h, at 10 µM; for differential viability (reversal): stronger effect = higher value.
Experiment [7] in a line: 384-well plate pilot, post-Golgi transport modulator project, inhibition of yeast transport mutant growth (AID 636; in the data active means inhibition above about 31%). The note with it: absorbance 615 nm, about 18 h, stronger effect = higher value.
A short description of experiment [8]: growth suppression of yeast trafficking mutant, preliminary HTS, modulators of trafficking downstream of Golgi apparatus project, 1536-format plate, OD 615 nm (AID 637; in the data active means inhibition above about 30%). To be noted: yeast transport mutant growth, absorbance 615 nm, 18 h; stronger effect = higher value.
[9] abbreviates: H69AR cells + 2 uM doxorubicin, measured here: viability with 2 uM doxorubicin, stronger effect = lower value.
[10] abbreviates: H69AR cells, compound alone cytotoxicity.

Receptor tyrosine-protein kinase erbB-2 (Homo sapiens), sequence (P04626 whole entry, looked up): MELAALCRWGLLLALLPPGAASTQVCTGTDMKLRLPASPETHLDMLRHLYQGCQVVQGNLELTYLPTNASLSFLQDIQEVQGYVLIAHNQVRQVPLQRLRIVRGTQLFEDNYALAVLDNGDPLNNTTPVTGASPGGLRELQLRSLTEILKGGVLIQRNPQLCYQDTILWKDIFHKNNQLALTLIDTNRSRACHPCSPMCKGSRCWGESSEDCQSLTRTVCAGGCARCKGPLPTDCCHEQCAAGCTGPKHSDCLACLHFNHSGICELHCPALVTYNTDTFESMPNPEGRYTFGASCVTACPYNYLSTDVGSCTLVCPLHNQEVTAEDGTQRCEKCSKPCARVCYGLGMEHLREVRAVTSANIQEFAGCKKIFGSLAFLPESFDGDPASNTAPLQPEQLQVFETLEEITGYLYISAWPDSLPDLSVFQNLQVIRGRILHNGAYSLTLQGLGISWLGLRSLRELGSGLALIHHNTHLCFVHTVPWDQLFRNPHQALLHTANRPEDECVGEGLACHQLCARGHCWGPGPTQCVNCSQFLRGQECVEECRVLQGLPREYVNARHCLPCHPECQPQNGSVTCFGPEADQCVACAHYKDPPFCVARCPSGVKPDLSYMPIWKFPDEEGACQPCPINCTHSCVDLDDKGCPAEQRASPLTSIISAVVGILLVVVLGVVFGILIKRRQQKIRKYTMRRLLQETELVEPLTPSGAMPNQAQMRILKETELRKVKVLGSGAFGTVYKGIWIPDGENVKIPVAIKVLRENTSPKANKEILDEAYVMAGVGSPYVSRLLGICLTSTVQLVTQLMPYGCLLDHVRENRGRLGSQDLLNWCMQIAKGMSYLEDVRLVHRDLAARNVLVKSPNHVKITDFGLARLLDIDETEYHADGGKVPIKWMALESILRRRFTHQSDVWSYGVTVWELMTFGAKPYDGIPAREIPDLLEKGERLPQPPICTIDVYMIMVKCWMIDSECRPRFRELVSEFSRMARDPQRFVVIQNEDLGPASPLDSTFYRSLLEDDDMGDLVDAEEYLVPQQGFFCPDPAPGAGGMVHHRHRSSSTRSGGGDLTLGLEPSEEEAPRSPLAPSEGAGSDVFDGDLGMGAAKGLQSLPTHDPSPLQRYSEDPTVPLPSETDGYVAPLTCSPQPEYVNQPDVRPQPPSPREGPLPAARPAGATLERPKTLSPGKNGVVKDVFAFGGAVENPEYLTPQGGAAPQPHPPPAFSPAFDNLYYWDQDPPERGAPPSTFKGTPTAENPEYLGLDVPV

For the molecule `O=C(Cn1cnc2c(oc3ccccc32)c1=O)N1CCN(c2ccccc2)CC1`, the viability in experiment [1] was 95%; in experiment [3], 95% (inactive); in experiment [4] it was 91.6% (inactive); in experiment [5] it was 84.9% (inactive); in experiment [6] (setting [9]), 87.7%; in experiment [6] (setting [10]), 84.9%. In addition, the Her2 level in experiment [2] is 91.5% (inactive). In addition, the differential viability (reversal) in experiment [6] (H69AR cells + 2 uM doxorubicin) is -2.86% (inactive). Moreover, the inhibition was -0.66% (inactive) in experiment [7] and 3.65% (inactive) in experiment [8].
Regarding `CCSc1nnc(NC(=O)CSc2nnc(Cc3cccn3C)n2-c2ccc(C)cc2)s1`, the viability is 95.5% in experiment [1]; 95.5% (inactive) in experiment [3]; 78.4% (inactive) in experiment [4]; 88.8% (inactive) in experiment [5]; 96.1% in experiment [6] (setting [9]); 88.8% in experiment [6] (setting [10]). Besides, in experiment [2], the Her2 level was 108% (inactive). Moreover, in experiment [6] (H69AR cells + 2 uM doxorubicin), the differential viability (reversal) is -7.38% (inactive). Also, the inhibition was -1.56% (inactive) in experiment [7] and -5.24% (inactive) in experiment [8].
As for `CCCC(=O)Nc1nnc(Sc2ccc(N(C)C)cc2)s1`, the viability in experiment [1] was 100%; in experiment [3] it was 100% (inactive); in experiment [4], 80.3% (inactive); in experiment [5], 101% (inactive); in experiment [6] (setting [9]), 85.4%; in experiment [6] (setting [10]) it was 101%. Moreover, in experiment [2], the Her2 level was 90% (inactive). The differential viability (reversal) in experiment [6] (H69AR cells + 2 uM doxorubicin) was 15.3% (inactive). Also, the inhibition in experiment [7] was -5.2% (inactive); in experiment [8] it was -8.73% (inactive).
As for `C=CCOC(=O)C(C#N)c1nc2ccccc2nc1N1CCN(Cc2ccccc2)CC1` (stereo not given), the viability in experiment [1] was 94%; in experiment [3] it was 94% (inactive); in experiment [4], 77.7% (inactive); in experiment [5], 84.1% (inactive); in experiment [6] (setting [9]) it was 93.6%; in experiment [6] (setting [10]), 84.1%. In addition, in experiment [2], the Her2 level is 79% (inactive). Also, in experiment [6] (H69AR cells + 2 uM doxorubicin), the differential viability (reversal) was -9.45% (inactive). Besides, the inhibition in experiment [7] is -4.53% (inactive); in experiment [8], 2.3% (inactive).
Turning to `COc1ccc(N2CCN(Cc3nc4c(c(=O)[nH]c(=O)n4C)n3CC(C)=O)CC2)cc1`, the viability in experiment [1] was 98.5%; in experiment [3], 98.5% (inactive); in experiment [4] it was 101% (inactive); in experiment [5], 95.4% (inactive); in experiment [6] (setting [9]), 84.9%; in experiment [6] (setting [10]) it was 95.4%. The Her2 level in experiment [2] was 102% (inactive). In addition, the differential viability (reversal) in experiment [6] (H69AR cells + 2 uM doxorubicin) is 10.4% (inactive). In addition, the results for the inhibition in experiment [7] and in experiment [8] were 0% (inactive) and 0.17% (inactive), respectively.
Turning to `CNC(=O)Nc1cccc(C(F)(F)F)c1`, the viability is 105% in experiment [1]; 105% (inactive) in experiment [3]; 93% (inactive) in experiment [4]; 93.6% (inactive) in experiment [5]; 100% in experiment [6] (setting [9]); 93.6% in experiment [6] (setting [10]). The Her2 level in experiment [2] was 82.5% (inactive). Moreover, in experiment [6] (H69AR cells + 2 uM doxorubicin), the differential viability (reversal) was -6.37% (inactive). Also, the inhibition in experiment [7] was -4.08% (inactive); in experiment [8] it was 0% (inactive).
`Cc1ccc(Nc2nc(CSc3nnnn3C)cs2)cc1`: the viability is 101% in experiment [1]; 101% (inactive) in experiment [3]; 95.3% (inactive) in experiment [4]; 113% (inactive) in experiment [5]; 87.4% in experiment [6] (setting [9]); 113% in experiment [6] (setting [10]). In addition, the Her2 level in experiment [2] is 96% (inactive). In addition, the differential viability (reversal) in experiment [6] (H69AR cells + 2 uM doxorubicin) is 25.7% (inactive). The inhibition in experiment [7] is -7.24% (inactive); in experiment [8], -1.45% (inactive).
`Cc1c(CCC#N)c(N2CCN(C3CCCCC3)CC2)n2c(nc3ccccc32)c1C#N`: the viability in experiment [1] was 88%; in experiment [3], 88% (inactive); in experiment [4] it was 74.7% (inactive); in experiment [5], 32.5% (active); in experiment [6] (setting [9]) it was 22.1%; in experiment [6] (setting [10]) it was 32.5%. Also, the Her2 level in experiment [2] was 83.5% (inactive). Moreover, the differential viability (reversal) in experiment [6] (H69AR cells + 2 uM doxorubicin) is 10.4% (inactive). Also, the values for the inhibition in experiment [7] and in experiment [8] were -5.48% (inactive) and -0.16% (inactive), respectively.
For the molecule `CC1CCN(C(=O)C2CCN(S(=O)(=O)c3cnc[nH]3)CC2)CC1`, the viability in experiment [1] is 98%; in experiment [3] it was 98% (inactive); in experiment [4], 96.5% (inactive); in experiment [5], 103% (inactive); in experiment [6] (setting [9]), 95.3%; in experiment [6] (setting [10]) it was 103%. In experiment [2], the Her2 level is 93% (inactive). Besides, the differential viability (reversal) in experiment [6] (H69AR cells + 2 uM doxorubicin) is 7.72% (inactive). Besides, the inhibition in experiment [7] was -4.61% (inactive); in experiment [8] it was 3.87% (inactive).
On to `COc1ccc(OCc2nc(N)nc(Nc3cccc(C)c3C)n2)cc1`, for which the viability in experiment [1] is 98.5%; in experiment [3], 98.5% (inactive); in experiment [4], 111% (inactive); in experiment [5] it was 103% (inactive); in experiment [6] (setting [9]), 96%; in experiment [6] (setting [10]) it was 103%. In addition, the Her2 level in experiment [2] is 120% (inactive). The differential viability (reversal) in experiment [6] (H69AR cells + 2 uM doxorubicin) was 7.49% (inactive). The inhibition in experiment [7] is -4.55% (inactive); in experiment [8], -6% (inactive).
In the case of `CN(c1ccccc1)C(c1ccc(F)cc1)c1nnnn1CC1CCCO1` (stereo not given), the viability was 104% in experiment [1]; 104% (inactive) in experiment [3]; 97% (inactive) in experiment [4]; 94.1% (inactive) in experiment [5]; 87.6% in experiment [6] (setting [9]); 94.1% in experiment [6] (setting [10]). Further, in experiment [2], the Her2 level is 98% (inactive). Moreover, in experiment [6] (H69AR cells + 2 uM doxorubicin), the differential viability (reversal) was 6.48% (inactive). Further, the inhibition in experiment [7] was -4.32% (inactive); in experiment [8] it was 0.83% (inactive).
On to `Cc1ccc(S(=O)(=O)C2(C(=O)Nc3nccs3)CC2)cc1`, for which the viability in experiment [1] is 95%; in experiment [3], 95% (inactive); in experiment [4] it was 93.7% (inactive); in experiment [5], 101% (inactive); in experiment [6] (setting [9]), 95%; in experiment [6] (setting [10]), 101%. Moreover, the Her2 level in experiment [2] is 95% (inactive). Besides, the differential viability (reversal) in experiment [6] (H69AR cells + 2 uM doxorubicin) is 5.59% (inactive). Besides, the results for the inhibition in experiment [7] and in experiment [8] were -2.44% (inactive) and -2.33% (inactive), respectively.
For `COc1ccc(Cl)cc1NC(=O)c1oc(C)nc1C`, the viability in experiment [1] was 91%; in experiment [3] it was 91% (inactive); in experiment [4], 91% (inactive); in experiment [5], 90.1% (inactive); in experiment [6] (setting [9]), 92.3%; in experiment [6] (setting [10]), 90.1%. The Her2 level in experiment [2] was 71.5% (inactive). Further, the differential viability (reversal) in experiment [6] (H69AR cells + 2 uM doxorubicin) is -2.13% (inactive). The inhibition is -5.95% (inactive) in experiment [7] and 6.5% (inactive) in experiment [8].
`COc1nc(OC)nc(N2CCC(C(=O)NC3CCCCCC3)CC2)n1`: the viability in experiment [1] was 95.5%; in experiment [3], 95.5% (inactive); in experiment [4], 104% (inactive); in experiment [5], 105% (inactive); in experiment [6] (setting [9]), 100%; in experiment [6] (setting [10]), 105%. The Her2 level in experiment [2] is 102% (inactive). The differential viability (reversal) in experiment [6] (H69AR cells + 2 uM doxorubicin) was 4.45% (inactive). Also, the values for the inhibition in experiment [7] and in experiment [8] were 3.6% (inactive) and -2.3% (inactive), respectively.
Regarding `Cc1cc2nc(C3CCN(CC4COc5ccccc5O4)CC3)[nH]c2cc1C` (stereo not given), the viability is 98.5% in experiment [1]; 98.5% (inactive) in experiment [3]; 3.41% (active) in experiment [4]; 77.8% (inactive) in experiment [5]; 55.2% in experiment [6] (setting [9]); 77.8% in experiment [6] (setting [10]). Moreover, the Her2 level in experiment [2] was 87.5% (inactive). In addition, the differential viability (reversal) in experiment [6] (H69AR cells + 2 uM doxorubicin) was 22.7% (inactive). The inhibition was -3.03% (inactive) in experiment [7] and 2.83% (inactive) in experiment [8].
Turning to `C=CCn1c(-c2ccccc2)c[nH]c1=S`, the viability in experiment [1] was 91%; in experiment [3], 91% (inactive); in experiment [4] it was 114% (inactive); in experiment [5], 99.9% (inactive); in experiment [6] (setting [9]), 77.5%; in experiment [6] (setting [10]), 99.9%. In addition, in experiment [2], the Her2 level was 92.5% (inactive). In experiment [6] (H69AR cells + 2 uM doxorubicin), the differential viability (reversal) is 22.4% (inactive). In addition, the inhibition was -5.84% (inactive) in experiment [7] and 0.16% (inactive) in experiment [8].
